What was measured:
Assay type in all cases: functional
Rattus norvegicus [1] = species: Rattus norvegicus; assay: Sensitization effect was determined
Rattus norvegicus [2] = species: Rattus norvegicus; assay: Inhibitory concentration against evoked synaptic field potential of CA1 neurons in absence of quisqualic acid from rat hippocampus
Outline: (§1)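 Transverse 500-µm hippocampal slices from 30–100-day-old male Sprague-Dawley rats, submerged in oxygenated medium at 34 °C. Field potentials evoked by stimulating the Schaffer collaterals. Compound started at a subthreshold level and doubled every 4 min until the response fell >70% or exceeded 10 mM. IC50 was interpolated from fractional peak amplitude versus log concentration. Sequence included a 16 µM L-quisqualate exposure between tests.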

Rattus norvegicus [3] = species: Rattus norvegicus; assay: Inhibitory concentration against evoked synaptic field potential of CA1 neurons in presence of 16 uM quisqualic acid from rat hippocampus; outline: as §1

IC50 (Rattus norvegicus [2]) [µM]	IC50 (Rattus norvegicus [3]) [µM]	Structure (SMILES)	Sensitisation (Rattus norvegicus [1])	IC50 (Rattus norvegicus [2]; Rattus norvegicus) [µM]	IC50 (Rattus norvegicus [3]; Rattus norvegicus) [µM]
> 10000	> 10000	N[C@@H](CC1CC(=O)NC1=O)C(=O)O (stereo in doubt; 5a)	–	–	–
9200	6800	N[C@@H](CC1CC(=O)NC1=O)C(=O)O (stereo in doubt; 5b)	1.3	–	–

More lines, now with the values behind:

Structure (SMILES)	IC50 (Rattus norvegicus [2]) [µM]	IC50 (Rattus norvegicus [3]) [µM]	Sensitisation (Rattus norvegicus [1])	IC50 (Rattus norvegicus [2]; Rattus norvegicus) [µM]	IC50 (Rattus norvegicus [3]; Rattus norvegicus) [µM]
N[C@H](CCP(=O)(O)O)C(=O)O	–	–	17	2600	152
CN1C(=O)C=C(C[C@H](N)C(=O)O)C1=O	–	–	14	95	6.8
N[C@H](Cn1oc(=O)[nH]c1=O)C(=O)O	–	–	7.5	78	10
N[C@@H](CCP(=O)(O)O)C(=O)O	–	–	33	1800	55
N[C@@H](CC1=CC(=O)NC1=O)C(=O)O	–	–	2.2	21	9.5
N[C@@H](CC1=CC(=O)N(CC(=O)O)C1=O)C(=O)O	–	–	7.7	–	–
NC(CN1CC(=O)NC1=O)C(=O)O (configuration not stated)	–	–	1.7	1.4	0.8
N[C@@H](Cn1oc(=O)[nH]c1=O)C(=O)O [QUISQUALATE]	–	–	1.3	3.9	2.9

Reference: ChEMBL document CHEMBL1126108, “Quisqualic acid analogues: synthesis of beta-heterocyclic 2-aminopropanoic acid derivatives and their activity at a novel quisqualate-sensitized site” (J Med Chem, 1992)
